Measurements reported in PubChem BioAssay AID2170 (The Scripps Research Institute Molecular Screening Center, 2009).
The whole screen tested about 2,400 compounds, of which about 660 (28%) were called active.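 The calls were made as follows: active = mean inhibition over replicate wells above the hit cutoff set for the earlier primary screen (cut at about 29% in these data); inactive = the rest.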 Only a sample is shown.

The molecules below were run on M18 aspartyl aminopeptidase (Plasmodium falciparum 3D7) (assay: PfM18AAP inhibitors, malaria aminopeptidase, confirmation, biochemical, QFRET, recombinant enzyme, triplicate (AID 2170;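 also: 0% = median of test compound wells and 100% = 2 mM ZnCl2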)). Conditions: H-Glu-NHMec fluorogenic cleavage, at 7.35 µM, stronger effect = higher value.
How it was run: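 Assay system: recombinant PFM18AAP enzyme / Input: 5 µg/mL enzyme before substrate / Buffer or medium: Cobalt-containing Tris buffer with BSA / Reagent: H-Glu-NHMec substrate, 100 µM stock / Timing: 30 min pre-incubation, then 90 min reaction, 25 °C / Technique: released NHMec fluorescence / Read-out basis: % inhibition of fluorescence increase over 90 min / Controls: ZnCl2 inhibitor control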

SMILES | inhibition
CC(/C=C/C1(O)C(C)CC(=O)CC1(C)C)OC1OC(CO)C(O)C(O)C1O (stereo not drawn) | 11.3% (inactive)
NC(=S)N/N=C/c1coc2cc(Cl)ccc2c1=O | -23.6% (inactive)
Cc1ccc2nc(-c3cccc(Br)c3)cc(C(=O)Nn3cnnc3)c2c1 | 63.4% (active)
COc1cccc2cc(-c3cc(=O)oc4cc(C)c(O)cc34)oc12 | -27.8% (inactive)
Cc1ccc(-c2ccc(/C=C(\C#N)C(N)=S)o2)c([N+](=O)[O-])c1 | -32.7% (inactive)
Cc1cc(/C=N/Nc2ccc([N+](=O)[O-])cn2)c(C)n1-c1cccc(C(=O)O)c1 | -23.4% (inactive)
CC(C)c1ccc(NC(=S)NNc2ccc(Cl)c(C(=O)O)c2)cc1 | -43.7% (inactive)
Cc1cc2c(C)nc(N/N=C/c3ccccc3)nc2o1 | -42.8% (inactive)
Cc1ccc(S(=O)(=O)N/N=C\c2cc3c(cc2[N+](=O)[O-])OCO3)cc1 | -7.72% (inactive)
Cc1cccc(NC(=O)c2sc3nc(N4CCOCC4)c4c(c3c2N)CCCC4)c1 | 3.82% (inactive)
Oc1c(C(c2ccco2)N2CCC3(CC2)OCCO3)sc2ncnn12 (stereo not drawn) | -4.87% (inactive)
O=C(Nc1ccccc1Cl)Nn1cnnc1 | 65.9% (active)
CC(C)(C)c1nnc(N/N=C/c2ccc(O)cc2)n(N)c1=O | -22.7% (inactive)
COc1cc(/C=N/NC(=S)Nc2cccnc2)cc(OC)c1O | 35.5% (active)
CCn1c(CNS(=O)(=O)c2ccc(Cl)cc2)n[nH]c1=S | -0.52% (inactive)
O=C(CO/N=C/c1ccccc1O)NNC(=O)c1ccccc1Cl | 42.3% (active)
Cc1ccc(NC(=O)c2c(NC(=O)CCC(=O)O)sc3c2CCCCC3)cc1 | -30.8% (inactive)
c1ccc2sc(NN=C3CCCC3)nc2c1 | -44.4% (inactive)
CCN(CC)S(=O)(=O)c1cc([N+](=O)[O-])ccc1NNC(=O)Nc1ccccc1 | 25.9% (inactive)
CC/C(C)=N/Nc1nc2sc3c(c2c(=O)[nH]1)CC(C)(C)OC3 | 9.57% (inactive)
Cc1cc(C)nc(Nc2ncn[nH]2)n1 | 71.7% (active)
O=C(NNC(=O)c1ccco1)Nc1ccccc1 | 17.1% (inactive)
O=C(Nn1cnnc1)c1cc(Cl)ccc1Cl | 55.1% (active)

SMILES | inhibition
O=C(CSc1ncn[nH]1)Nc1nc(-c2cccc([N+](=O)[O-])c2)cs1 | 36.5% (active)
Oc1ccc(N2CCN(C(=S)NCc3ccccc3)CC2)cc1 | -12.9% (inactive)
CNC(=S)NNC(=O)c1ccc(N(C)C)cc1 | 12.2% (inactive)
CC1(C)CC(=O)C/C(=N\NC(=O)c2cccs2)C1 | 3.68% (inactive)
Cn1c(=O)[nH]c(=O)c2c1[nH]c(=S)n2Cc1ccccc1 | 6.35% (inactive)
O=C(O)CCn1c(O)c(C=C2N=c3ccccc3=N2)sc1=S | -42.5% (inactive)
ClC1(Cl)CC1CSc1ncn[nH]1 (stereo not drawn) | 11.5% (inactive)
O=C(CSC(=S)N1CCOCC1)c1cc(Br)cc(Br)c1O | -45.7% (inactive)
O=C(COc1ccc([N+](=O)[O-])cc1Cl)Nn1cnnc1 | 36.8% (active)
COc1cc(Br)cc(/C=N/c2ncn[nH]2)c1O | 62.9% (active)
Cc1cc([N+](=O)[O-])c(-c2ccc(/C=N/n3cnnc3)o2)cc1Cl | 10.6% (inactive)
CCOc1cccc(/C=N/NC(=S)NCCN2CCOCC2)c1O | 16.9% (inactive)
O=C(CSc1ncn[nH]1)Nc1ccnc2ccccc12 | 8.46% (inactive)
O=C1CCCCN1CCCC(=O)N1CCCC(Nc2ccc(F)cc2)C1 (stereo not drawn) | -33.7% (inactive)
Cc1cc(C)nc(NNC2=CC(=O)CC(C)(C)C2)n1 | 44.3% (active)
N#CCC(=O)N/N=C/c1ccc(SCC(=O)Nc2ccccc2)o1 | -37.9% (inactive)
CC(=O)c1ccc(NC(=O)CCc2nnc3ccc(NCc4ccco4)nn23)cc1 | -28.5% (inactive)
CCOc1ccc(-n2c(O)c(/C=N/Nc3nnc(C)c(=O)[nH]3)c3ccccc3c2=O)cc1 | 12.4% (inactive)
Cc1c(CC(=O)N2CCN(C(=O)C3COc4ccccc4O3)CC2)c(=O)oc2c(O)c(O)ccc12 (stereo not drawn) | 32.3% (active)
Cn1c(SCC(=O)N/N=C/c2ccc(O)c(O)c2)nc2ccccc21 | 50.9% (active)
Cc1onc(-c2ccccc2)c1C(=O)NNC(=S)NC(=O)c1ccc(F)cc1 | -38.8% (inactive)
O=C(N/N=C/c1ccc(O)c(O)c1)C1c2ccccc2Oc2ccccc21 | 37.3% (active)
Oc1cccc(/C=N/Nc2ccc(Cl)nn2)c1O | 20.8% (inactive)

SMILES | inhibition
CCOCCCNC(=O)c1ccc(CS(=O)(=O)c2cccc(C(F)(F)F)c2)o1 | -29.5% (inactive)
Cc1ccnc(-n2sc3ccccc3c2=O)n1 | 28.8% (active)
Cc1cc(-c2ccc(/C=N/n3cnnc3)o2)c([N+](=O)[O-])cc1C | 0.8% (inactive)
COc1cc(/C=N\Nc2ccc([N+](=O)[O-])cn2)ccc1OCC(=O)O | -18% (inactive)
COc1cc(/C=C2/C(=O)NN(c3cccc(Cl)c3)C2=O)cc(Br)c1O | 12.9% (inactive)
NC(=O)C1CCN(C(=O)/C(=C/c2ccco2)NC(=O)c2ccccc2)CC1 | -45.2% (inactive)
COc1ccccc1-c1nnc(SCC(=O)Nc2cc(C)on2)o1 | -49.2% (inactive)
COc1ccc2c(c1)C(C)=CC(C)(C)N2C(=O)Nc1ccccc1 | -22.9% (inactive)
O=C(O)c1cccc(NC(=S)N/N=C/c2c[nH]c3ccccc23)c1 | 3.61% (inactive)
CCN1/C(=C/C(=S)Nc2ccccc2)Sc2ccccc21 | 0.1% (inactive)
Cc1nccn1CC(=O)N/N=C/c1ccc(O)c(O)c1 | 58.4% (active)
CCOC(=O)NNc1cc(C(F)(F)F)ccn1 | 28.2% (active)
COc1ccc(OCc2n[nH]c(=S)n2N)cc1 | 20.3% (inactive)
CCN(CC)c1ccc(NC(=O)CCc2nnc3ccc(N4CCCCC4)nn23)c(C)c1 | -12.9% (inactive)
ONC(=Nc1ccccc1)c1ccccc1Cl | -2.39% (inactive)
COc1cc(NC(=S)N2CCCC(C)C2)c(OC)cc1Cl (stereo not drawn) | -0.38% (inactive)
CSc1n[nH]c(=S)n1N | -12.7% (inactive)
CNC(=O)c1c(NC(NC(=O)c2ccco2)C(=O)c2ccc(Cl)cc2)sc2c1CCCC2 (stereo not drawn) | -18.7% (inactive)
Oc1ccc(-c2csc(Nc3cccnc3)n2)cc1 | 56.6% (active)
Cc1ccc(-c2noc(CC(c3ccccc3)c3ccccc3)n2)cc1 | -39.5% (inactive)
CC(=O)N(c1ccc2oc(=O)sc2c1)S(=O)(=O)c1ccc(C)cc1 | -21.7% (inactive)
OCCN1CCN(C(=S)c2ccc(-c3ccccc3)cc2)CC1 | 14.5% (inactive)
COc1ccc(/C=N/Nc2nc3ccccc3o2)cc1OC | -38.4% (inactive)

SMILES | inhibition
CC1CCN(C(=O)c2ccc3c(c2)NC(=O)CN3)CC1 | -7.91% (inactive)
O=S(=O)(c1ccc(NC(=S)NN=C(C2CC2)C2CC2)cc1)N1CCOCC1 | 14.8% (inactive)
O=C(CC(n1cncn1)C(Cl)(Cl)Cl)c1ccc([N+](=O)[O-])cc1 (stereo not drawn) | -9.53% (inactive)
Oc1ccc(/C=N/NC2=NCCCCC2)c(O)c1 | 41.8% (active)
CCn1ccnc1CNC(=O)CC1C(=O)NCCN1Cc1ccc(F)cc1Cl (stereo not drawn) | -24.5% (inactive)
Cc1csc(NC(=O)NC2(C(F)(F)F)Oc3ccccc3O2)n1 | 68.6% (active)
COc1cc(/C=N/Nc2nn3cnnc3c3ccccc23)cc(OC)c1OC | -33.8% (inactive)
COc1ccc(OCc2nnc3n2N=C(c2ccccc2)C(CC(=O)O)S3)cc1 (stereo not drawn) | 40.8% (active)
c1ccc2c(c1)OCC(c1nn3cnnc3s1)O2 (stereo not drawn) | -28.2% (inactive)
Cc1ccc(Cl)cc1-c1ccc(/C=N/n2cnnc2)o1 | -18.6% (inactive)
CN(C)c1ccc(C(CC(=O)O)C(=O)O)cc1 (stereo not drawn) | -38.2% (inactive)
Cc1nnc(SCC(=O)Nn2cnnc2)s1 | 29.1% (active)
CCN(CC)c1ccc2oc(=O)c(C)nc2c1 | 27.1% (inactive)
CCOc1ccc(C2C3=C(CCCC3=O)N(CC(=O)O)C3=C2C(=O)CCC3)cc1 | -43.7% (inactive)
O=[N+]([O-])c1ccc(N2CCN(c3ccc(O)cc3)CC2)c(Cl)c1 | -3.08% (inactive)
O=c1nc(N/N=C/c2ccco2)cn[nH]1 | 18.9% (inactive)
CC(OC(=O)c1ccc2noc(-c3ccccc3)c2c1)C(N)=O (stereo not drawn) | -28.2% (inactive)
S=c1[nH]nc2c3c4c(sc3ncn12)CCCC4 | -11.8% (inactive)
COc1ccc(N/C=C(\C2OC(=O)c3ccccc32)[N+](=O)[O-])cc1 (stereo not drawn) | -36.7% (inactive)
O=C(Cn1c[n+](CC(=O)c2ccc([N+](=O)[O-])cc2)cn1)c1ccc([N+](=O)[O-])cc1 | 14% (inactive)
Cc1ccc(C)c(NC(=O)NNC(=O)c2ccc3ccccc3c2O)c1 | 4.3% (inactive)
O=C(Nc1cccc([N+](=O)[O-])c1)Nn1cnnc1 | 64.6% (active)
Cc1cc2nc3c(=O)n(Cc4ccccc4)c(=O)[nH]c3nc2cc1N | 7.01% (inactive)

SMILES | inhibition
CC(C)C1N=C2c3ccccc3N=C(SCC(=O)c3ccc(O)c(O)c3)N2C1=O (stereo not drawn) | 39% (active)
O=C(CSc1ncn[nH]1)Nc1nsc(-c2ccccc2)n1 | 14.9% (inactive)
COc1ccc(OC)c(Nc2nc(-c3ccc(O)c(O)c3)cs2)c1 | 42.4% (active)
O=C(CN1CCN(c2ccc(O)cc2)CC1)Nc1ccc(-c2ccccc2)cc1 | -14.9% (inactive)
CCCc1nc2ccccc2c(=O)n1/N=C/c1ccc(O)c(O)c1 | 28.4% (active)
Cn1sc(=O)c2cc(S(=O)(=O)NC3CC3)ccc21 | -11.8% (inactive)
NC(=O)c1c(Nc2nc3c(F)cccc3s2)sc2c1CCCC2 | -18.3% (inactive)
O=C(Oc1ccc(Br)cc1C(=S)N1CCOCC1)c1cccc([N+](=O)[O-])c1 | -27.5% (inactive)
COc1cc(S(=O)(=O)Nc2ncn[nH]2)ccc1Cl | 34.1% (active)
O=C(CN1CCN(S(=O)(=O)c2cc(Cl)ccc2Cl)CC1)c1ccc(O)c(O)c1 | 31.5% (active)
c1ccc(-c2ccc3c(c2)NC(C2Nc4cc(-c5ccccc5)ccc4O2)O3)cc1 (stereo not drawn) | -52.4% (inactive)
NC(=O)c1c(NC(=O)CSc2nnc(-c3ccco3)n2N)sc2c1CCCC2 | -70.9% (inactive)
Oc1ccc(/C=N/Nc2ccc(C(F)(F)F)cn2)cc1O | 6.58% (inactive)
Cc1nc2ccc(S(=O)(=O)NCC(=O)O)cc2s1 | 12.5% (inactive)
Cc1nc2nc[nH]n2c(=O)c1C/C=C/c1ccccc1 | 50.7% (active)
S=c1[nH]c(-c2cccs2)cn1-c1ccccc1 | 39.1% (active)
CCN(CC)c1ccc(/C=N/Nc2nc(C)cc(C)n2)c(O)c1 | 16.4% (inactive)
Cc1ccsc1/C=N/Nc1ccc(Cl)nn1 | -14.8% (inactive)
CC(C)(C)C(=O)OCc1nc(-c2ccc(O)c(O)c2)cs1 | 53.5% (active)
COc1c(O)ccc2c1CN1CCc3cc4c(cc3C1C2)OCO4 (stereo not drawn) | 9.45% (inactive)
CC(C)(C)NC(=O)C(c1ccncc1)N(C(=O)CNC(=O)c1ccco1)c1ccc2c(c1)OCO2 (stereo not drawn) | -44.5% (inactive)
